Experiment [1] has as its target T1, hTRPML1-nLuc (Homo sapiens, UniProt Q9GZU1). The experiment in a line: In-cell BRET kinetics of competitive binding. As to conditions: for koff: read-out: koff of unlabeled compound. The procedure, abridged: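 hTRPML1-nLuc HEK293T cells in Opti-MEM were given nLuc substrate plus inhibitor, shaken 5 min and read for a 1-min baseline. The reader then injected tracer (2.0 μM final) premixed with one of two concentrations of unlabeled compound, or DMSO vehicle; 60 μM reference antagonist defined nonspecific binding. Specific BRET versus time was fitted to the Motulsky–Mahan competitive kinetics model with tracer kon/koff obtained separately. n = 6/concentration, single experiment.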
(In general: Bioluminescence resonance energy transfer reports proximity on the nanometre scale.)

In experiment [2] the target is T2, GCaMP6f-hTRPML1 (Homo sapiens, UniProt Q9GZU1). The experiment in a line: GCaMP6f Ca2+ indicator channel activation assay. It counts as cell-based. The procedure, abridged:
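HEK293T cells were transfected with GCaMP6f-hTRPML1 and seeded at 4 × 10^5 cells/100 μl in poly-D-lysine plates. After 24 h the medium was changed to phenol red-free DMEM, with a further 24 h growth. Plates were equilibrated 10 min at RT and 10 min at 25 °C, followed by a 1-min baseline read every 5 s. The 10× compound in Ca2+-free HEPES buffer was injected and reads continued 6 min (ex 480 ± 25, em 549–562 nm; final DMSO 0.5%). Baseline-normalised AUC was scaled to DMSO (0%) and reference agonist (100%), and EC50 was taken from a nonlinear fit. n = 6/concentration, three independent experiments.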

Experiment [3] has as its target T1, hTRPML1-nLuc. The experiment is described as follows: In-cell BRET competitive displacement of MRC087. It counts as binding. The procedure, abridged: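 hTRPML1-nLuc HEK293T cells (2 × 10^5/100 μl, 48 h post-transfection) in Opti-MEM received tracer at 2.0 μM final and serially diluted test compound (final DMSO 1%). After 2 h incubation, nLuc substrate plus inhibitor was added and emissions read at 460/610 nm. BRET was normalised to probe-only and no-probe wells and fitted for EC50, then converted to KdA by Cheng–Prusoff using tracer Kd. n = 3–4/concentration, three independent experiments.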

In the next experiment the test system is hTRPML1. Particulars: ref [11], [12], cited from earlier work.
Experiment [4] addresses T2, GCaMP6f-hTRPML1. The experiment is described as follows: GCaMP6f Ca2+ indicator channel assay. It counts as cell-based. The procedure, abridged:
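GCaMP6f-hTRPML1-transfected HEK293T cells were preincubated 10 min at RT with test compound. After a 1-min baseline (reads every 5 s), reference agonist was injected at 25 μM final and fluorescence recorded a further 6 min (ex 480 ± 25, em 549–562 nm; 0.5% DMSO). Compounds were diluted in nominally Ca2+-free HEPES-buffered solution. Baseline-normalised AUC was scaled to DMSO and agonist controls, and IC50 was derived by nonlinear fit. n = 6/concentration, two independent experiments.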

T1 sequence (Q9GZU1 whole entry): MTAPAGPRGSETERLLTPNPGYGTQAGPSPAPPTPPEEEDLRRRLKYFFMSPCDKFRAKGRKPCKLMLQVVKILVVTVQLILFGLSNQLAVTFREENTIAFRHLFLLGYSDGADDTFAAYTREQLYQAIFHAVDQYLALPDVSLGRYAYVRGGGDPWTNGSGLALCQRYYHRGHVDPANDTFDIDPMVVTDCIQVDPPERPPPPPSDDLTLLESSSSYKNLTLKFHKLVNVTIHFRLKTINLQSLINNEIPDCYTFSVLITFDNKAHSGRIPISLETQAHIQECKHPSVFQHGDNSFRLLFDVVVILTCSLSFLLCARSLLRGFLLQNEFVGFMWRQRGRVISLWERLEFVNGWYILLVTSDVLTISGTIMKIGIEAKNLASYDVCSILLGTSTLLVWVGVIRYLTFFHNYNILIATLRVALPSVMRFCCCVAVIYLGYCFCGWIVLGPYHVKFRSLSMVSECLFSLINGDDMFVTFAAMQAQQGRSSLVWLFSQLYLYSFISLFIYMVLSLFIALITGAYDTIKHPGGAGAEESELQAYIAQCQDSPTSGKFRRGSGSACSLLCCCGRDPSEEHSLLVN
T2 sequence (Q9GZU1 whole entry): as above

For `CC1CC(C)(C)N(C(=O)CN2C(=O)c3ccccc3C2=O)c2ccccc21` (stereo not shown) [compound 1, 2-(2-oxo-2-(2,2,4-trimethyl-3,4-dihydroquinolin-1(2H)-yl)ethyl)isoindoline-1,3-dione], the equilibrium dissociation constant (Kd) (commonly the constant that tells how readily two partners part at equilibrium) at hTRPML1-nLuc [1] was 37.3 µM; at hTRPML1-nLuc [3] it was 19.8 ± 1.8 µM. Moreover, the residence time at hTRPML1-nLuc [1] turned out to be 1.5 min. For the same compound, the koff (as a rule, a measure of how fast the partners let go of each other) at hTRPML1-nLuc [1] is 0.0108 s⁻¹. The values for the EC50 on GCaMP6f-hTRPML1 [2] and with hTRPML1 (read-out: EC50 in previous studies) were 13 ± 3.1 µM and 9.7 µM, respectively.

As for `COc1ccccc1N1CCN(c2ccccc2NS(=O)(=O)c2ccccc2)CC1` [compound 8, N-(2-(4-(2-methoxyphenyl)piperazin-1-yl)phenyl)benzenesulfonamide], at hTRPML1-nLuc [1], the Kd came out at 1 µM, the residence time came out at 1.5 min and the koff is 0.0112 s⁻¹. At hTRPML1-nLuc [1] (read-out: kon of unlabeled compound), the kon (usually the rate constant with which the complex forms) was 10700 M⁻¹ s⁻¹. At hTRPML1-nLuc [3], this compound displayed a Kd of 2.8 ± 1.2 µM. Also, the IC50 (commonly the midpoint of a concentration-inhibition curve) against GCaMP6f-hTRPML1 [4] is 2800 ± 200 nM. Besides, the IC50 in the experiment with hTRPML1 (read-out: IC50 in previous studies) is 1800 nM.

These data come from PMC10267526 (The Journal of Biological Chemistry, 2023).
